{"source": "ChEMBL document CHEMBL4477254", "about": "“Synthesis and biological evaluation of some novel triazole hybrids of curcumin mimics and their selective anticancer activity against breast and prostate cancer cell lines” (Bioorg Med Chem Lett, 2016)", "key": {"MCF7 [1]": {"test_system": "MCF7", "experiment": "Decrease in Bcl-2 expression in human MCF7 cells at 3 to 9 uM after 24 hrs by Western blot analysis", "format": "functional, cell-based", "procedure,_shortened": "(§1)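 MCF-7 or PC-3 cells treated with compound for 24 h, harvested; PCNA, Bax and Bcl-2 protein expression checked by Western blotting.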"}, "MCF7 [2]": {"test_system": "MCF7", "experiment": "Induction of morphological changes in human MCF7 cells at 1 to 6 uM after 24 hrs by phase contrast microscopy", "format": "functional, cell-based", "procedure,_shortened": "(§2)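 Cells were exposed to a range of concentrations for 24 h. Cell number and morphology, including detachment from the surface, were assessed by phase-contrast microscopy at 10X magnification.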"}, "MCF7 [3]": {"test_system": "MCF7", "experiment": "Decrease in PCNA levels in human MCF7 cells at 3 to 9 uM after 24 hrs by Western blot analysis", "format": "functional, cell-based", "procedure,_shortened": "as §1"}, "MCF7 [4]": {"test_system": "MCF7", "experiment": "Induction of apoptosis in human MCF7 cells assessed as late apoptotic cells at 3 uM after 24 hrs by annexin V-FITC/propidium iodide staining based flow cytometry (reference value: 5.25%)", "format": "functional", "procedure,_shortened": "(§3)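 Apoptosis by Annexin V-FITC/PI dual staining: MCF-7 cells treated 24 h at 3, 6 and 9 µM, then harvested, stained and acquired by flow cytometry; early apoptotic = AnnexinV+/PI−, live = AnnexinV−/PI−, necrotic = AnnexinV−/PI+.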"}, "MCF7 [5]": {"test_system": "MCF7", "experiment": "Induction of mitochondrial membrane depolarization in human MCF7 cells at 3 uM after 24 hrs by JC-1 staining based flow cytometry (reference value: 11%)", "format": "functional"}, "MCF7 [6]": {"test_system": "MCF7", "experiment": "Cell cycle arrest in human MCF7 cells assessed as accumulation at G2/M phase at 9 uM after 24 hrs by propidium iodide staining based flow cytometry (reference value: 20.30%)", "format": "functional", "procedure,_shortened": "(§4)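 Cells treated 24 h with test compound, MCF-7 at various concentrations and PC-3 at various concentrations; cells harvested, stained with propidium iodide and acquired by flow cytometry for cell cycle phase distribution.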"}, "MCF7 [7]": {"test_system": "MCF7", "experiment": "Induction of mitochondrial membrane depolarization in human MCF7 cells at 9 uM after 24 hrs by JC-1 staining based flow cytometry (reference value: 11%)", "format": "functional"}, "MCF7 [8]": {"test_system": "MCF7", "experiment": "Induction of apoptosis in human MCF7 cells assessed as necrotic cells at 3 uM after 24 hrs by annexin V-FITC/propidium iodide staining based flow cytometry (reference value: 4.76%)", "format": "functional", "procedure,_shortened": "as §3"}, "MCF7 [9]": {"test_system": "MCF7", "experiment": "Cell cycle arrest in human MCF7 cells assessed as accumulation at G0/G1 phase at 3 uM after 24 hrs by propidium iodide staining based flow cytometry (reference value: 45.67%)", "format": "functional", "procedure,_shortened": "as §4"}, "MCF7 [10]": {"test_system": "MCF7", "experiment": "Induction of apoptosis in human MCF7 cells assessed as decrease in live cells after 24 hrs by annexin V-FITC/propidium iodide staining based flow cytometry", "format": "functional, cell-based", "procedure,_shortened": "as §3"}, "MCF7 [11]": {"test_system": "MCF7", "experiment": "Induction of apoptosis in human MCF7 cells assessed as early apoptotic cells at 9 uM after 24 hrs by annexin V-FITC/propidium iodide staining based flow cytometry (reference value: 7.36%)", "format": "functional", "procedure,_shortened": "as §3"}, "MCF7 [12]": {"test_system": "MCF7", "experiment": "Cell cycle arrest in human MCF7 cells assessed as accumulation at G0/G1 phase at 6 uM after 24 hrs by propidium iodide staining based flow cytometry (reference value: 45.67%)", "format": "functional", "procedure,_shortened": "as §4"}, "[13]": {"experiment": "Intrinsic hepatic clearance in liver microsomes (unknown origin) assessed per mg of protein at 8 ug/ml in presence of NADPH by UPLC analysis", "format": "ADME, Microsome", "settings": "read-out: CLH (converted)"}, "PC-3 [14]": {"test_system": "PC-3", "experiment": "Induction of apoptosis in human PC3 cells assessed as decrease in live cells after 24 hrs by annexin V-FITC/propidium iodide staining based flow cytometry", "format": "functional, cell-based", "procedure,_shortened": "(§5)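 MCF-7 cells exposed to 3, 6 or 9 μM and PC-3 cells to 4.8 or 8.8 μM for 24 h, then harvested and dual-stained with Annexin V-FITC/PI and read by flow cytometry. Gates: live AnnexinV⁻/PI⁻, early apoptotic AnnexinV⁺/PI⁻, necrotic AnnexinV⁻/PI⁺.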"}, "PC-3 [15]": {"test_system": "PC-3", "experiment": "Increase in Bax expression in human PC3 cells at 4.8 to 8.8 uM after 24 hrs by Western blot analysis", "format": "functional, cell-based", "procedure,_shortened": "as §1"}, "PC-3 [16]": {"test_system": "PC-3", "experiment": "Induction of apoptosis in human PC3 cells assessed as viable cells at 4.8 uM after 24 hrs by annexin V-FITC/propidium iodide staining based flow cytometry (reference value: 92.24%)", "format": "functional", "settings": "PC-3, 24 h, read-out: Activity", "procedure,_shortened": "as §5"}, "PC-3 [17]": {"test_system": "PC-3", "experiment": "Induction of apoptosis in human PC3 cells assessed as early apoptotic cells at 8.8 uM after 24 hrs by annexin V-FITC/propidium iodide staining based flow cytometry (reference value: 4.44%)", "format": "functional", "procedure,_shortened": "as §5"}, "PC-3 [18]": {"test_system": "PC-3", "experiment": "Induction of mitochondrial membrane depolarization in human PC3 cells at 4.8 uM after 24 hrs by JC-1 staining based flow cytometry (reference value: 4.51%)", "format": "functional"}, "[19]": {"biological_target": "Serine/threonine-protein kinase AKT (Homo sapiens) (UniProt P31751+Q9Y243+P31749)", "sequence (P31749 whole entry, looked up)": "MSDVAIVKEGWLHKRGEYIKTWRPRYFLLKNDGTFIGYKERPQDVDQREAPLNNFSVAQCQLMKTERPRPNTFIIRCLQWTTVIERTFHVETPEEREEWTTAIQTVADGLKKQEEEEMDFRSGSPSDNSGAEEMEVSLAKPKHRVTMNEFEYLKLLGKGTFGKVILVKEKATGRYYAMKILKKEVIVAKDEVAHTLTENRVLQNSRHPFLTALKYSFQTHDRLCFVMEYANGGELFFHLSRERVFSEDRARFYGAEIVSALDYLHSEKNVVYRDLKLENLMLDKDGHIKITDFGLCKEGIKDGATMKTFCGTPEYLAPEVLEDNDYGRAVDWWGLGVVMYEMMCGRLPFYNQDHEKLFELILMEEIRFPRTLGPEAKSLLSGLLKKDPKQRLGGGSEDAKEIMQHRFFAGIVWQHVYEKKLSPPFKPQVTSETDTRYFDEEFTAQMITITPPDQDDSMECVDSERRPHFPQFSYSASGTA", "sequence (P31751 whole entry, looked up)": "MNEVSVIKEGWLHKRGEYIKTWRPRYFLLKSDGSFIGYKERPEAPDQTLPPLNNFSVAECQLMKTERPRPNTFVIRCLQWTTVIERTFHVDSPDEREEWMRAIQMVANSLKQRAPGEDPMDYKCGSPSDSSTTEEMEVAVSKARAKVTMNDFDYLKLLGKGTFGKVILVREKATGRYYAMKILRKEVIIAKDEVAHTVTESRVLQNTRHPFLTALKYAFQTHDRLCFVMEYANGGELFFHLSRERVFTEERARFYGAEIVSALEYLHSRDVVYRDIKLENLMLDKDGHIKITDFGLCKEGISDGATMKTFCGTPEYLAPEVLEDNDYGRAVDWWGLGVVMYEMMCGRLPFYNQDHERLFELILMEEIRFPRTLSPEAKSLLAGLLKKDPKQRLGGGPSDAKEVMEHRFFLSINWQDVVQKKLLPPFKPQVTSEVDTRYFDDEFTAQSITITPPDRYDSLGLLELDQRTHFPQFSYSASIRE", "sequence (Q9Y243 whole entry, looked up)": "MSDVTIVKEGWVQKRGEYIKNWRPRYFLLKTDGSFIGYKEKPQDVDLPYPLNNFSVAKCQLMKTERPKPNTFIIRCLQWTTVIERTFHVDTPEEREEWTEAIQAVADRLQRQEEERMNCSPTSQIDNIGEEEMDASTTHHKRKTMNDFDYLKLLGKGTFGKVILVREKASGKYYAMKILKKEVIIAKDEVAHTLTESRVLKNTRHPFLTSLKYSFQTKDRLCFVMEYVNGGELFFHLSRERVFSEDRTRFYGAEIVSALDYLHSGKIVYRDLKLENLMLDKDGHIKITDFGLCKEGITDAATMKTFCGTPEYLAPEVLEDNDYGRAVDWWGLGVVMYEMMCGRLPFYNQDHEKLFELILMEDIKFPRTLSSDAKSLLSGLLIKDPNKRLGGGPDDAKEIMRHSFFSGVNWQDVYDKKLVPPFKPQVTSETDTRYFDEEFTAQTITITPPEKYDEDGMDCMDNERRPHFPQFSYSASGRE", "experiment": "Inhibition of Akt phosphorylation at […] in human PC3 cells at 8.8 uM after 24 hrs by Western blot analysis", "format": "cell-based", "procedure,_shortened": "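Protein expression was analysed by Western blotting of cells harvested after 24 h compound treatment.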"}, "PC-3 [20]": {"test_system": "PC-3", "experiment": "Induction of apoptosis in human PC3 cells assessed as viable cells at 8.8 uM after 24 hrs by annexin V-FITC/propidium iodide staining based flow cytometry (reference value: 92.24%)", "format": "functional", "settings": "PC-3, 24 h, read-out: Activity", "procedure,_shortened": "as §5"}, "PC-3 [21]": {"test_system": "PC-3", "experiment": "Induction of morphological changes in human PC3 cells assessed as cell detachment at >8.8 uM after 24 hrs by phase contrast microscopy", "format": "functional, cell-based", "procedure,_shortened": "as §2"}, "PC-3 [22]": {"test_system": "PC-3", "experiment": "Induction of apoptosis in human PC3 cells assessed as necrotic cells at 4.8 uM after 24 hrs by annexin V-FITC/propidium iodide staining based flow cytometry (reference value: 2.52%)", "format": "functional", "procedure,_shortened": "as §5"}}, "note": "Calls of active or inactive are those of the source. The rule behind the calls is not given here.", "data": [{"smiles": "O=C1/C(=C/c2ccccc2F)CN(Cc2cn(Cc3ccc(F)cc3)nn2)C/C1=C\\c1ccccc1F", "values": [{"measurement": "Activity", "setting": "MCF7 [1]", "value": "Active"}, {"measurement": "Activity", "setting": "MCF7 [2]", "value": "Active"}, {"measurement": "Activity", "setting": "MCF7 [3]", "value": "Active"}, {"measurement": "Activity", "setting": "MCF7 [4]", "value": 16.3, "unit": "%"}, {"measurement": "Activity", "setting": "MCF7 [5]", "value": 66.45, "unit": "%"}, {"measurement": "Activity", "setting": "MCF7 [6]", "value": 35.11, "unit": "%"}, {"measurement": "Activity", "setting": "MCF7 [7]", "value": 89.87, "unit": "%"}, {"measurement": "Activity", "setting": "MCF7 [8]", "value": 6.18, "unit": "%"}, {"measurement": "Activity", "setting": "MCF7 [9]", "value": 38.9, "unit": "%"}, {"measurement": "Activity", "setting": "MCF7 [10]", "value": "Dose-dependent effect"}, {"measurement": "Activity", "setting": "MCF7 [11]", "value": 30.88, "unit": "%"}, {"measurement": "Activity", "setting": "MCF7 [12]", "value": 11.97, "unit": "%"}]}, {"smiles": "Cc1ccc(/C=C2\\CN(Cc3cn(Cc4ccccc4F)nn3)C/C(=C\\c3ccc(C)cc3)C2=O)cc1", "values": [{"measurement": "CLint scaled at 8 ug/ml", "setting": "[13]", "value": 2630, "unit": "mL/min/kg"}, {"measurement": "Activity", "setting": "PC-3 [14]", "value": "Dose-dependent effect"}, {"measurement": "Activity", "setting": "PC-3 [15]", "value": "Active"}, {"measurement": "viability at 4.8 µM", "setting": "PC-3 [16]", "value": 85.3, "unit": "%"}, {"measurement": "Activity", "setting": "PC-3 [17]", "value": 17.54, "unit": "%"}, {"measurement": "Activity", "setting": "PC-3 [18]", "value": 29.85, "unit": "%"}, {"measurement": "inhibition", "setting": "[19]", "value": 100, "unit": "%"}, {"measurement": "viability at 8.8 µM", "setting": "PC-3 [20]", "value": 80.8, "unit": "%"}, {"measurement": "Activity", "setting": "PC-3 [21]", "value": "Active"}, {"measurement": "Activity", "setting": "PC-3 [22]", "value": 0.91, "unit": "%"}]}]}
